Experimental data collected from several papers.
Each line is one published result; the experiments were not run side by side.
Target: Calcium/calmodulin-dependent protein kinase type II subunit delta (CAMK2D, Homo sapiens, UniProt Q13557)

SMILES	test	setting	remaining binding [%]
CC1CCCN1c1nccc(-c2cnn3ncccc23)n1 (stereo not shown)	binding	1 µM	100
COc1cc(-c2cn(C3CCc4ccccc4N(CC(F)(F)F)C3=O)nn2)ccc1-n1ccc(C)n1 (stereo not shown)	cell-free assay, competition with immobilised ligand	1 µM	100
O=C(c1ccc(Nc2ncc(Cl)c(-c3cc4ccccc4s3)n2)cc1)N1CCC(N2CCCC2)CC1	binding, competition with immobilised ligand	1 µM	80
O=c1nc(-c2ccccn2)sc2ccccc12	cell-free assay, competition with immobilised ligand	1 µM	90
N[C@H]1CCN(c2nccc(-c3cnn4ncccc34)n2)C1	binding	1 µM	100
COc1cnc(Nc2cccc(S(N)(=O)=O)c2)nc1N1CCN(c2ccccc2)CC1	binding, competition with immobilised ligand	1 µM	92
COc1ccnn2ncc(-c3ccnc(N(C)C)n3)c12	binding	1 µM	81
O=C(Nc1c[nH]nc1C(=O)NC1CCNCC1)c1cc(F)cc(F)c1	binding, competition with immobilised ligand	1 µM	100
CCS(=O)(=O)c1cc2cc(C[C@@](O)(CC(C)(C)c3ccc(F)cc3C(N)=O)C(F)(F)F)[nH]c2cn1	cell-free assay, competition with immobilised ligand	1 µM	81
CN(C)c1nccc(-c2cnn3ncccc23)n1	binding	1 µM	100
CS(=O)(=O)c1cc(C2(NC(=O)c3cncc4c3cnn4-c3ccc(F)cc3)CC2)ccn1	cell-free assay, competition with immobilised ligand	1 µM	76
F[C@@H]1CCN(c2nccc(-c3cnn4ncccc34)n2)C1	binding	1 µM	100
COc1ccc2cc(OCC3(C(=O)O)CN(C(=O)c4ccc(F)cc4)C3)ccc2c1	cell-free assay, competition with immobilised ligand	1 µM	100
CCN1CCN(Cc2ccc(C(=O)Nc3ccc(C)c(Oc4ccc5c(c4)CC(=O)N5)c3)cc2C(F)(F)F)CC1	binding, competition with immobilised ligand	1 µM	100
CNC(=O)c1ccc(Nc2ncc(C(F)(F)F)c(NCc3nccnc3N(C)S(C)(=O)=O)n2)cc1	cell-free assay, competition with immobilised ligand	0.1 µM	83
O=C(NCCCN1CCOCC1)c1ccc(Nc2ncc(Cl)c(-c3ccc(Cl)s3)n2)cc1	binding, competition with immobilised ligand	1 µM	83
C=CC(=O)N1CCC(C(=O)NCC(=O)N2CCN(c3nc(-c4cnc(N)nc4C(F)F)nc(N4CCOCC4)n3)CC2)CC1	binding, competition with immobilised ligand	1 µM	100
O=C(c1ccc(Nc2nccc(-c3cc4ccccc4s3)n2)cc1)N1CCC(N2CCCC2)CC1	binding, competition with immobilised ligand	1 µM	81
C[C@H]1CCN(c2nccc(-c3cnn4ncccc34)n2)C1	binding	1 µM	94
C[C@H](c1cccc(C#N)c1)n1cc(Cl)cc(C(N)=O)c1=N	cell-free assay, competition with immobilised ligand	1 µM	100
CN(c1nccc(-c2cnn3ncccc23)n1)C1CC1	binding	1 µM	100
CNC(=O)[C@@H]1CC[C@@H](n2c(-c3ccc4cnccc4c3)nc3ccc(C(=O)NCc4cccc(C(N)=O)c4)cc32)C1	binding, competition with immobilised ligand	1 µM	87
